Experimental findings from ChEMBL document CHEMBL3259628, “Discovery of novel 2-((pyridin-3-yloxy)methyl)piperazines as α7 nicotinic acetylcholine receptor modulators for the treatment of inflammatory disorders” (J Med Chem, 2014) are described below.

One data set deals with T1, CYP1A2 (Homo sapiens, UniProt P05177).
T1 sequence (P05177 whole entry): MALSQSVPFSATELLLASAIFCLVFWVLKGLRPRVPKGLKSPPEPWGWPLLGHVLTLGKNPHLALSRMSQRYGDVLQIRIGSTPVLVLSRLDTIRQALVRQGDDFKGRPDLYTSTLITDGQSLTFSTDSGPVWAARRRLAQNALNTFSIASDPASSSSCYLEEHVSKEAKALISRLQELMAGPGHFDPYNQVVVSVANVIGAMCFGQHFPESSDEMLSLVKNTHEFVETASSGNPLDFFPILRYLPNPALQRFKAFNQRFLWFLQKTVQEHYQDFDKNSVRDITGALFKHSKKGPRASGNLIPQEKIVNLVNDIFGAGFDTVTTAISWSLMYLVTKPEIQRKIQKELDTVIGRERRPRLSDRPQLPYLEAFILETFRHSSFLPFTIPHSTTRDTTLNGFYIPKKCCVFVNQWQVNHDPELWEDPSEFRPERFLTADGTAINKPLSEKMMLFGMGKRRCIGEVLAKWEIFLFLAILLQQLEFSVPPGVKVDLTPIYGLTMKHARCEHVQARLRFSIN
In words: Inhibition of CYP1A2 (unknown origin) at 10 uM. It counts as ADME. The essentials:
(§1)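 Each of five Cyp isoforms assayed with single probe substrates rather than a substrate cocktail. Run in duplicate at Cerep. IC50 lines come from a 5-concentration titration curve.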

Data set [1] addresses Neuronal acetylcholine receptor subunit alpha-7 (Rattus norvegicus, UniProt Q05941). In words: Inhibition of biotinylated alpha-bungarotoxin binding to alpha7 nAChR in rat PC12 cells by FACS analysis. In kind it is cell-based, PC-12. The essentials: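 Rat PC12 cells in binding buffer (PBS, 1.0% FBS, 0.02% sodium azide), 0.1% DMSO; biotinylated α-bungarotoxin 10 nM final, 1 h at room temperature; nonspecific binding defined with 1.5 μM unlabeled toxin. After washing, phycoerythrin-streptavidin 1.0 μg/mL final, 15 min in the dark; read by FACS. Screened at 10 and 1 μM, then eight-point 3-fold dilution IC50; mean of two or more experiments.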

Data set [2] has as its system Mus musculus. Nature of the data set: Antiinflammatory activity against ovalbumin-induced allergic lung inflammation BALB/c mouse model assessed as reduction in total blood cells in brochoalveolar lavage fluid at 1 mg/kg, po qd administered on day 29 to 31 post ovalbumin challenge measured 8 hrs post last challenge relative to vehicle-treated control. It counts as functional. An outline of the steps: (§2)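 Balb/c mice sensitized with ovalbumin by IP injection on days 1 and 14, then challenged intranasally with 100 μg ovalbumin on days 29, 30 and 31. Compound in saline given orally starting 30 min before each challenge; groups of six mice. Sham groups were saline-sensitized and allergen-challenged. BAL taken 8 h after the last challenge, with differential cell counts on slides.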

The next data set has as its target CYP3A4 (Homo sapiens, UniProt P08684). In words: Inhibition of CYP3A4 (unknown origin) at 10 uM. In kind it is ADME. An outline of the steps:
as §1

Data set [3] addresses Acetylcholine receptor; alpha1/beta1/delta/gamma (Homo sapiens) (UniProt P02708+P07510+P11230+Q07001). Nature of the data set: Inhibition of alpha1beta1gammadelta nAChR (unknown origin) at 10 uM. It counts as protein-complex assay. The essentials:
(§3)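 Receptor, ion channel and transporter binding panel run at Cerep in duplicate. Percent inhibition measured at 10 μM compound.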

In the next data set the target is CYP2C19 (Homo sapiens, UniProt P33261). Nature of the data set: Inhibition of CYP2C19 (unknown origin) at 10 uM. In kind it is ADME. The essentials:
as §1

Data set [4] relates to Mus musculus. In words: Antiinflammatory activity against ovalbumin-induced allergic lung inflammation BALB/c mouse model assessed as reduction in total blood cells in brochoalveolar lavage fluid at 5 mg/kg, po qd administered on day 29 to 31 post ovalbumin challenge measured 8 hrs post last challenge relative to vehicle-treated control. It counts as functional. The essentials:
as §2

Data set [5] deals with T2, Neuronal acetylcholine receptor subunit alpha-7 (Homo sapiens, UniProt P36544). The settings on record: 300 uM.
T2 sequence (P36544 whole entry): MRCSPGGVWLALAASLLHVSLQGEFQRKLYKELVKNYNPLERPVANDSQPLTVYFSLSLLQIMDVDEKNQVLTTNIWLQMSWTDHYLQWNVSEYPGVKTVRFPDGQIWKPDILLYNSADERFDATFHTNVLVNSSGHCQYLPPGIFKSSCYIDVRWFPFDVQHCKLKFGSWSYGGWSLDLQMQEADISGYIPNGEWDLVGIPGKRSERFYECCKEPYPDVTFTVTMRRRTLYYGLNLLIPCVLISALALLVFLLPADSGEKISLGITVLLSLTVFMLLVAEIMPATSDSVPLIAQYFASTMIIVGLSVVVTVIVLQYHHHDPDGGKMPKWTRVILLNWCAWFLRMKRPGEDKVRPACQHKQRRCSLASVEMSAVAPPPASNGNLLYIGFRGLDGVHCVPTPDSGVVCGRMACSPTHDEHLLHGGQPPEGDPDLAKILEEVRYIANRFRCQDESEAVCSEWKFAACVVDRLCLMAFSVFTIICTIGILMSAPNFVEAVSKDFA
Data set [6] deals with Mus musculus. Nature of the data set: Antiinflammatory activity against ovalbumin-induced allergic lung inflammation BALB/c mouse model assessed as reduction in neutrophils in brochoalveolar lavage fluid at 5 mg/kg, po qd administered on day 29 to 31 post ovalbumin challenge measured 8 hrs post last challenge relative to vehicle-treated control. In kind it is functional. The conditions noted are these: Bronchoalveolar lavage. The essentials: as §2

Data set [7] concerns the target T2, Neuronal acetylcholine receptor subunit alpha-7. Nature of the data set: Agonist activity at human alpha7 nAChR expressed in Xenopus oocytes by voltage clamp method. It counts as cell-based.
Data set [8] in a line: Cmax in mouse at 5 mg/kg, po. It counts as ADME, organism-based. Further details: dose 5 mg/kg, route oral. The conditions noted are these: in vivo.
Data set [9] can be described thus: Half life in mouse at 1 mg/kg, iv. It counts as ADME, organism-based. More on the design: dose 1 mg/kg, route intravenous. The conditions noted are these: in vivo.
Data set [10] concerns Mus musculus. In words: Antiinflammatory activity against ovalbumin-induced allergic lung inflammation BALB/c mouse model assessed as reduction in neutrophils in brochoalveolar lavage fluid at 1 mg/kg, po qd administered on day 29 to 31 post ovalbumin challenge measured 8 hrs post last challenge relative to vehicle-treated control. It counts as functional. The conditions noted are these: Bronchoalveolar lavage. An outline of the steps:
as §2

Data set [11] deals with T3, Neuronal acetylcholine receptor; alpha4/beta2 (Homo sapiens, UniProt P17787+P43681). In words: Agonist activity at human alpha4beta2 nAChR expressed in Xenopus oocytes by voltage clamp method. It counts as cell-based.
T3 sequence (P17787 whole entry): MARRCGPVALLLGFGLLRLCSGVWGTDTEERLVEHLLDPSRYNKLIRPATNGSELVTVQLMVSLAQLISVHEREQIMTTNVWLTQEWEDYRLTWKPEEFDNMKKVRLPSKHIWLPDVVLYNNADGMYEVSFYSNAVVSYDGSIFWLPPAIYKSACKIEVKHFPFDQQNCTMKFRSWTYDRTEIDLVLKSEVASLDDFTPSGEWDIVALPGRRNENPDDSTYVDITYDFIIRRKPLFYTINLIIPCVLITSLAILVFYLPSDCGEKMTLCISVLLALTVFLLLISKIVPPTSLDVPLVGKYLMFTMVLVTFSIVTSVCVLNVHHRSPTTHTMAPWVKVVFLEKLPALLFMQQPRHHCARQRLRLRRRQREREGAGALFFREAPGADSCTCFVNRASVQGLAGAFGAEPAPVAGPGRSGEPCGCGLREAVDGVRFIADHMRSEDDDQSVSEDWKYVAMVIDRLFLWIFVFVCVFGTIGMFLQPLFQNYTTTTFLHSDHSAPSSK
T3 sequence (P43681 whole entry): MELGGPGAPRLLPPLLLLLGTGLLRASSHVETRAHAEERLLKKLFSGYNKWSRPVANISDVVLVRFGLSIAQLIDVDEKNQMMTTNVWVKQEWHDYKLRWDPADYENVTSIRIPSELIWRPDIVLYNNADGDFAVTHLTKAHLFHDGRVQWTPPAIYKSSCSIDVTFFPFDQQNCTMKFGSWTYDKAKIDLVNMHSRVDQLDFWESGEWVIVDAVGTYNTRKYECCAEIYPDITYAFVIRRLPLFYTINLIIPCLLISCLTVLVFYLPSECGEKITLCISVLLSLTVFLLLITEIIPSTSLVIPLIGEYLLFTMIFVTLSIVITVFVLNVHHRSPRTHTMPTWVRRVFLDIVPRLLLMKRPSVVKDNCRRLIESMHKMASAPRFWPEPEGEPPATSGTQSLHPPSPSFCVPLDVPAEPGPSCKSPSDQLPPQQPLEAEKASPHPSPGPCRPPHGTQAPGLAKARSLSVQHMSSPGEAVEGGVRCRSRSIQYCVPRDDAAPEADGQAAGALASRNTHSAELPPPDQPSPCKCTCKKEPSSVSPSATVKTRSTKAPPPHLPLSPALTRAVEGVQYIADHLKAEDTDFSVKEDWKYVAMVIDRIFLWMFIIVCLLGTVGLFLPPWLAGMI
The test system of data set [12] is Mus musculus. In words: Antiinflammatory activity against ovalbumin-induced allergic lung inflammation BALB/c mouse model assessed as reduction in eosinophils in brochoalveolar lavage fluid at 1 mg/kg, po qd administered on day 29 to 31 post ovalbumin challenge measured 8 hrs post last challenge relative to vehicle-treated control. It counts as functional. An outline of the steps: as §2

The target in the next data set is CYP2D6 (Homo sapiens, UniProt P10635). Nature of the data set: Inhibition of CYP2D6 (unknown origin) at 10 uM. In kind it is ADME. An outline of the steps: as §1
Chain of CYP2D6 (P10635 whole entry): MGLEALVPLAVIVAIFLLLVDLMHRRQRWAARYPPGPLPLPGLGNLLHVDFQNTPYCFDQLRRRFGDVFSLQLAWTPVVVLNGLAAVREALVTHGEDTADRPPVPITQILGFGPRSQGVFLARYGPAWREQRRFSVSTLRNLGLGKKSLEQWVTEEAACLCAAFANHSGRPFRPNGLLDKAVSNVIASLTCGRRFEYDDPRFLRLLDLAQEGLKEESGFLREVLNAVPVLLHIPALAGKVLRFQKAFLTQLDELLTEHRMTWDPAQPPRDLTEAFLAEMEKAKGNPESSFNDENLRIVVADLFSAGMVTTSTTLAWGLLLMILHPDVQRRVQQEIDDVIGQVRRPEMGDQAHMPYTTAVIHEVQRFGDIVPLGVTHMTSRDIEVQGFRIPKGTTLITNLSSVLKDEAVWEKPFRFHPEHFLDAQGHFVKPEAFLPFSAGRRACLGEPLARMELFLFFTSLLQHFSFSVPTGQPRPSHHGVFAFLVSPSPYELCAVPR
Data set [13] in a line: Oral bioavailability in mouse at 5 mg/kg. In kind it is ADME, organism-based. The conditions noted are these: in vivo.
For data set [14], the target named is Adenosine receptor A2a (Homo sapiens) (UniProt P29274). In words: Inhibition of adenosine A2a receptor (unknown origin) at 10 uM. An outline of the steps: as §3
Chain of Adenosine receptor A2a (Homo sapiens) (P29274 whole entry): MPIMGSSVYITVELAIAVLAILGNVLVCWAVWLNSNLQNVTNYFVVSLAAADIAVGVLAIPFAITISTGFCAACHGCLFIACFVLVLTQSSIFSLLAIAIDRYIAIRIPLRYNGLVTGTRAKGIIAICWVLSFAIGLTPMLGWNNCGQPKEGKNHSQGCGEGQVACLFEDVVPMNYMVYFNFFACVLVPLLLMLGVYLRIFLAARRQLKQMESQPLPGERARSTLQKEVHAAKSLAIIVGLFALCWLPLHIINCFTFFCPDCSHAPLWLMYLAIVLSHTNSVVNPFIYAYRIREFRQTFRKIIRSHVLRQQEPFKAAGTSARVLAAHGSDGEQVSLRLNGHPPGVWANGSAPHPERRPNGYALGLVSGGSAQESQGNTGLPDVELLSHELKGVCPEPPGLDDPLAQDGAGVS
A short description of data set [15]: Clearance in mouse at 1 mg/kg, iv. It counts as ADME, organism-based. More on the design: dose 1 mg/kg, route intravenous. The conditions noted are these: in vivo.
For data set [16], the target named is T4, 5-hydroxytryptamine receptor 3A (Homo sapiens) (UniProt P46098).
T4 sequence (whole entry): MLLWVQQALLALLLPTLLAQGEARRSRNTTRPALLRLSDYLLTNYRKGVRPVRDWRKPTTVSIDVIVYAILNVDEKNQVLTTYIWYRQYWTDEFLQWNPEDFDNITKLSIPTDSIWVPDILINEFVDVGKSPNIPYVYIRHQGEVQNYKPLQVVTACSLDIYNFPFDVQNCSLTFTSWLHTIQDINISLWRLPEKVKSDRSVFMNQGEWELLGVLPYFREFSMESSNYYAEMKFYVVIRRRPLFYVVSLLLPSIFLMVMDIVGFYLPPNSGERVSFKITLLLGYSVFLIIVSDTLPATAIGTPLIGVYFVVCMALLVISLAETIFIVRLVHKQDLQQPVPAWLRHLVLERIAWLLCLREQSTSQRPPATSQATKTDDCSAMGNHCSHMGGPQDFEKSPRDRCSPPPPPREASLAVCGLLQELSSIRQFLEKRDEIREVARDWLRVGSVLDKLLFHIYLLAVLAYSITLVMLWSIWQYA
Nature of the data set: Inhibition of 5-HT3 receptor (unknown origin) at 10 uM. The essentials:
as §3

Data set [17] deals with T3, Neuronal acetylcholine receptor; alpha4/beta2. In words: Inhibition of human alpha4beta2 nAChR by binding assay.
For data set [18], the system named is Mus musculus. Nature of the data set: Antiinflammatory activity against ovalbumin-induced allergic lung inflammation BALB/c mouse model assessed as reduction in eosinophils in brochoalveolar lavage fluid at 5 mg/kg, po qd administered on day 29 to 31 post ovalbumin challenge measured 8 hrs post last challenge relative to vehicle-treated control. More on the design: dose 5 mg/kg. It counts as functional, organism-based. The essentials:
as §2

A further data set has as its target CYP2C9 (Homo sapiens, UniProt P11712). In words: Inhibition of CYP2C9 (unknown origin) at 10 uM. In kind it is ADME. The essentials: as §1
Data set [19] can be described thus: Half life in mouse at 5 mg/kg, po. The settings on record: in vivo. More on the design: dose 5 mg/kg, route oral. In kind it is ADME, organism-based.
Data set [20] concerns the target T3, Neuronal acetylcholine receptor; alpha4/beta2. In words: Agonist activity at alpha4beta2 nAChR (unknown origin).

Calls of active or inactive are those of the source. No cut-off for these calls is given here.

Chain of CYP3A4 (P08684 whole entry): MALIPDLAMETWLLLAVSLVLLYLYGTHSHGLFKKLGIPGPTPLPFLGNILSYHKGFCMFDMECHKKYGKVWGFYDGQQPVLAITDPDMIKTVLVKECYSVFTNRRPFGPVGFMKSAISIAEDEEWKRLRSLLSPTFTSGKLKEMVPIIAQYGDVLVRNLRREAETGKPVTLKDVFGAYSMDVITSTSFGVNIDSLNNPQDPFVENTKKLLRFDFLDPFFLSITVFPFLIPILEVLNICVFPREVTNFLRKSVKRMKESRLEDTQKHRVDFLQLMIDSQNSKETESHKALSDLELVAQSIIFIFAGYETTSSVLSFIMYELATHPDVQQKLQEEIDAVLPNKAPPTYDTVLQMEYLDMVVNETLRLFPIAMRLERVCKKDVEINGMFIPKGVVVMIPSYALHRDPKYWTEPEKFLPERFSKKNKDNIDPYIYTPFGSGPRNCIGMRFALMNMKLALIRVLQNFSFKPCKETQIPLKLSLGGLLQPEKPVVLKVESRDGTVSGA
Chain of CYP2C9 (P11712 whole entry): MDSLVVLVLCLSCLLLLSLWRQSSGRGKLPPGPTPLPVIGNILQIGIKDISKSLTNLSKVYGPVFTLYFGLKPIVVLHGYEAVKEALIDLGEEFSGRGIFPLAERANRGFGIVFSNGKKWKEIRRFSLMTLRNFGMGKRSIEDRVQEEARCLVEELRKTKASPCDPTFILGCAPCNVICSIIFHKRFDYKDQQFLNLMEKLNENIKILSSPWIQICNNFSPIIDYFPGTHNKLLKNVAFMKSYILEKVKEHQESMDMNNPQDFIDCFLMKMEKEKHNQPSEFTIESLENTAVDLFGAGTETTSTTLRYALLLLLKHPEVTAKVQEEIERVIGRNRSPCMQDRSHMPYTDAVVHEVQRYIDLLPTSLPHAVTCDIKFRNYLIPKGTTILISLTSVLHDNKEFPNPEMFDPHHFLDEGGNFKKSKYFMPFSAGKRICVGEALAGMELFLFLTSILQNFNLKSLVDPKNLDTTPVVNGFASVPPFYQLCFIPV
Chain of Neuronal acetylcholine receptor subunit alpha-7 (Rattus norvegicus, UniProt Q05941) (Q05941 whole entry): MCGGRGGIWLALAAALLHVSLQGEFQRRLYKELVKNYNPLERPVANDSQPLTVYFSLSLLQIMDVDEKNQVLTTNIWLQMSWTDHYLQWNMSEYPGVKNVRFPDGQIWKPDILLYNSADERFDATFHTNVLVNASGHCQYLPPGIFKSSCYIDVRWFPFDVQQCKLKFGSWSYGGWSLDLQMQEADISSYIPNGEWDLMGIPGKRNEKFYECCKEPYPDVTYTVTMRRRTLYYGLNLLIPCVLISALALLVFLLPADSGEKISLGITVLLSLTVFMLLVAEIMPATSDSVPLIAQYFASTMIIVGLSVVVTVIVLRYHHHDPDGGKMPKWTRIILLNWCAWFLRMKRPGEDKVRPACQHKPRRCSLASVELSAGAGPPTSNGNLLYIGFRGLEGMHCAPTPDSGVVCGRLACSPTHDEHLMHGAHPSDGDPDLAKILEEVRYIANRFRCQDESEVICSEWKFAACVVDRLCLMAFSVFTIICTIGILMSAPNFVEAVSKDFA
Chain of CYP2C19 (P33261 whole entry): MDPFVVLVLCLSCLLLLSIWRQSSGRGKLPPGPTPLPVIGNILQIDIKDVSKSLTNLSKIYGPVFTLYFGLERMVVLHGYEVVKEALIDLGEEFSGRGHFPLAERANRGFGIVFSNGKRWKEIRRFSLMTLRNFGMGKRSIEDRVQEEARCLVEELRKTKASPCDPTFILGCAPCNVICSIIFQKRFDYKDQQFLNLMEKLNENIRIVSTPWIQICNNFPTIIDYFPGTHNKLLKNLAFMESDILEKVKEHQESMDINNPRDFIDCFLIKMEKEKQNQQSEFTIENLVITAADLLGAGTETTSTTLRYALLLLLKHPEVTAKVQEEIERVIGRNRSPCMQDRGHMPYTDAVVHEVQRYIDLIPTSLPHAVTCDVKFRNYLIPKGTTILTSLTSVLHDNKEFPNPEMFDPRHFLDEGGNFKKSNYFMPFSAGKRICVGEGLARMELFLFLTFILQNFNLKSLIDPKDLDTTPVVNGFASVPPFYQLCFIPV

One may read the inhibition as the share of the control response that was lost under treatment. Broadly, the IC50 is the concentration needed to halve the response being measured. Low readings indicate higher potency, high ones lower potency. A word on the inhibition in vivo: it is the share of the control response that was lost under treatment. As a reminder, the Emax is the greatest response seen or fitted, relative to the assay's reference. The term EC50 denotes the concentration that produces a half-maximal response. The term Cmax denotes the maximum level reached in the sampled fluid or tissue. A word on the half-life: it is how long it takes for the measured level to halve. As usually defined, the bioavailability is dose-corrected exposure relative to a reference, in per cent. A low value points to little systemic uptake. In general, clearance refers to a measure of how efficiently the substance is removed, as volume per time. In the case of `Cl.c1cncc(OC[C@H]2CNCCN2c2nc3ncccc3o2)c1`, the inhibition at 10 µM stood at 25% against CYP1A2; 5% at CYP3A4; 9% against CYP2C19; 1% on CYP2D6; 22% against CYP2C9. Besides, the IC50 was 5.5 nM in data set [1] and 58 nM in [17]. In addition, the inhibition in vivo at 1 mg/kg is 60% in the data set on Mus musculus [2], 90% in the data set with Mus musculus [10] and 64% with Mus musculus [12]. Moreover, the results for the inhibition in [3], in data set [14] and in data set [16] were 1%, 50% and 43%, respectively. The inhibition in vivo at 5 mg/kg in the data set with Mus musculus [4] is 60%; with Mus musculus [6] it was 78%. In data set [5], this compound registered a maximal effect (Emax) of 85%. Further, the EC50 in data set [7] came to 200 nM. In [8], the Cmax is 2530 nM. For the same compound, the values for the half-life in [9] and in [19] were 19 min and 98 min, respectively. For the same compound, in data set [11], the outcome was inactive. Besides, the bioavailability in [13] came out at 50%. This compound yielded a clearance in [15] of 72 mL/min/kg. The inhibition entry in the data set on Mus musculus [18] was “inactive”.

For orientation: Ki means the equilibrium dissociation constant of an inhibitor or competing ligand from its target. Read a low Ki as higher affinity. With `c1cncc(OC[C@@H]2CCN2)c1`, the affinity in data set [20], expressed as Ki, was 0.052 nM.
